Screening results from PubChem.
An excerpt weighted towards active compounds, which were near 2% of everything screened.
HIF act: HIF pathway transcriptional activation. U2OS HRE-luciferase reporter, luminescence; normalized: DMSO 0%, desferrioxamine 100%. activation, % at 7.5 µM (by protocol). 0.32% of 300,000 active;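 active = mean activation of at least 10% of the iron chelator positive control signal, with at least half of replicates also reaching 10%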
AI-2 QS modul: modulators of Vibrio harveyi AI-2 quorum sensing system; Vibrio harveyi JMH597 AI-2 luminescence/OD600 ratio, 9 h; stronger effect = lower value; strain lacks LuxN and CqsS sensors; 0 = neutral-control median; activity change, % at 7.5 µM; 0.4% of 300,000 active; in the data active = activity change below about -75%, passing the limit was not always enough;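 note: luminescence divided by OD600 gain over 9 h not by final OD600 alone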
ARNT TACC3 PPI: ARNT/TACC3 interaction disruption. inhibition, % at 9.99 µM. AID 623870. 0.66% of 390,000 active. AlphaScreen His-ARNT PAS-B/GST-TACC3 binding, luminescence; TACC3 fragment carries E629A point mutation;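 active = mean inhibition of replicates at least 50% and at least half of replicates each reaching 50%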;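 note: 0% = complete ARNT plus TACC3 wells and 100% = ARNT alone without TACC3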
T cruzi repl: blocks replication of Trypanosoma cruzi | 1.4% of 300,000 active | inhibition, % (test concentration not listed) | T. cruzi beta-gal in NIH3T3, luminescence, 90 h;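 active = mean inhibition across valid replicates above about 55%, limit read from the data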;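 note: signal also drops with host cell toxicity which is not excluded here; 0% = plate median of DMSO wells and 100% = zero luminescence signal; higher percent means less beta-gal luminescence so fewer parasites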
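assay system = mouse NIH/3T3 fibroblasts infected with β-gal-expressing T. cruzi Tulahuen C4 | input = 5,000 NIH/3T3 host cells per well | buffer or medium = DMEM plus 2% FBS | timing = 3 h host attachment, then at least 90 h co-culture | measured by = GalScreen luminescence, 60 min | evaluation = luminescence reflecting intracellular parasite burden, expressed as percent inhibition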
Active calls of the source: *.

For C[C@@H]1CCCCO[C@H](CN(C)Cc2ccncc2)[C@@H](C)CN([C@@H](C)CO)C(=O)c2cc(N(C)C)ccc2O1 the results were ARNT TACC3 PPI -4.
`COCCN=c1scc(-c2ccc3c(c2)NC(=O)CO3)n1/N=C(\C)c1ccc(O)cc1` gave HIF act 0, AI-2 QS modul 20, ARNT TACC3 PPI 2 and T cruzi repl -15.
For O=C(Nc1nccs1)[C@@H]1[C@@H](CO)[C@@H]2Cn3c(cccc3=O)[C@@H]2N1C(=O)C1CCCCC1 the results were ARNT TACC3 PPI 18.
For O=C(C[C@H]1CC[C@H]2[C@@H](COC[C@H](O)CN2C(=O)c2ccccc2F)O1)N1CCOCC1 the results were ARNT TACC3 PPI -6.
`CCN1CCN(c2nc(-c3ccncc3)nc3ccccc23)CC1` gave HIF act 1, AI-2 QS modul 16 and T cruzi repl 69*.
`O=C1Nc2ccccc2Oc2cc([N+](=O)[O-])ccc21` gave HIF act 0, AI-2 QS modul 9, ARNT TACC3 PPI -1 and T cruzi repl 67*.
For COc1ccc(OCC(=O)NCCNC(=O)c2ccccn2)cc1 the results were HIF act 0, AI-2 QS modul 23, ARNT TACC3 PPI -17 and T cruzi repl -6.
Screening O=C(NC1CCCCCC1)c1ccc[nH]c1=S returned HIF act 0, AI-2 QS modul 7, ARNT TACC3 PPI 5 and T cruzi repl 58*.
C[C@@H]1CN([C@H](C)CO)S(=O)(=O)c2ccc(-c3ccccc3F)cc2O[C@@H]1CN(C)Cc1ccncc1 was read as ARNT TACC3 PPI 9.
COC(=O)C1CCN(Cc2ccc(OCCCN3CCN(c4ccc([N+](=O)[O-])cc4)CC3)cc2)CC1 was read as HIF act 1, AI-2 QS modul 25, ARNT TACC3 PPI 15 and T cruzi repl 61*.
C[C@H]1CCCCO[C@@H](CN(C)S(=O)(=O)c2cccs2)[C@@H](C)CN([C@@H](C)CO)C(=O)c2cc(NS(=O)(=O)c3cn(C)cn3)ccc2O1 was read as ARNT TACC3 PPI -7.
`CCN(CC)CCCNc1ccc2ncn3c4ccc(O)cc4c(=O)c1c23` gave ARNT TACC3 PPI 74*.
Screening CCC(=O)N(C)C[C@@H]1Oc2cc(C#CC3CCCCC3)ccc2S(=O)(=O)N([C@@H](C)CO)C[C@@H]1C returned ARNT TACC3 PPI 3.
`CCOC(=O)c1c(C)[nH]c(C(=O)OCc2ccccc2F)c1C` gave HIF act 11*, AI-2 QS modul 18 and T cruzi repl 38.
For O=C(Nc1ccc(S(=O)(=O)NC2=NCCCCC2)cc1)c1ccc([N+](=O)[O-])s1 the results were HIF act -1, AI-2 QS modul 12, ARNT TACC3 PPI 4 and T cruzi repl 65*.
For CC(C)NC(=O)N[C@H]1CC[C@@H](CCNC(=O)C2CCC2)O[C@H]1CO the results were ARNT TACC3 PPI -7.
Screening O=C(N/N=C\c1c(O)ccc2ccccc12)c1cncc(Br)c1 returned HIF act 26*, AI-2 QS modul inconclusive, ARNT TACC3 PPI 15 and T cruzi repl 65*.
`COc1ccc(NC(=O)c2c(OC)cccc2OC)c(OC)c1` gave HIF act 0, AI-2 QS modul 10, ARNT TACC3 PPI 32 and T cruzi repl 59*.
CCCNC(=O)N(C)C[C@H]1Oc2cc(-c3ccncc3)ccc2S(=O)(=O)N([C@@H](C)CO)C[C@H]1C was read as ARNT TACC3 PPI 1.
COc1ccc2c(c1)Cc1sc(NC(=O)c3cccs3)nc1-2 was read as HIF act 3, AI-2 QS modul 9, ARNT TACC3 PPI 2 and T cruzi repl 55*.
Cc1cccc(N2CCN(C(=O)C3(S(=O)(=O)c4ccc(Cl)cc4)CC3)CC2)c1C was read as HIF act 0, AI-2 QS modul 9, ARNT TACC3 PPI 50* and T cruzi repl 20.
`CCOc1ccc2nc(NC(=O)C3CCCN(S(=O)(=O)c4cccs4)C3)sc2c1` (centres undefined) gave HIF act 0, AI-2 QS modul 20, ARNT TACC3 PPI -1 and T cruzi repl 61*.
For Cc1ccc(Sc2ccc(CO)cc2[N+](=O)[O-])cc1 the results were HIF act 0, AI-2 QS modul -1 and T cruzi repl -4.
For CCOC(=O)CNc1c(-c2ccccc2)nc2ccc(Cl)cn12 the results were HIF act 2, AI-2 QS modul 14, ARNT TACC3 PPI 14 and T cruzi repl 1.
CC(C)(C)c1nnc(N/N=C/c2cc(Br)ccc2O)n(N)c1=O was read as HIF act 3, AI-2 QS modul inconclusive, ARNT TACC3 PPI 58* and T cruzi repl -31.
